Results: ChEMBL document CHEMBL1122954, “Synthesis and antiallergic activity of some quinolinones and imidazoquinolinones” (1985)

What was measured:
Type in all cases: functional
Rattus norvegicus [1] = experiment: Antiallergic activity determined by rat passive cutaneous anaphylaxis (PCA) assay when administered intraperitoneally at dose 60 mg/kg; settings: route intraperitoneal
Rattus norvegicus [2] = experiment: Percentage normal weight gain when dosed at 200 mg/kg on day one of the 2-week study in rat
Procedure, shortened: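 Male Sprague-Dawley rats, fasted 16 h, given a single oral dose in 0.1% Methocel; controls got vehicle. Groups of 8–10, weighed daily at about the same time over 2 weeks. Gain over the first 4 days compared with expected gain from standard growth charts for age and strain. Mean % of normal weight gain ± standard error.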

Rattus norvegicus [3] = experiment: Antiallergic activity by rat passive cutaneous anaphylaxis (PCA) assay when administered perorally at dose 100 mg/kg; settings: route oral

CCOC(=O)c1cnc2c(N)cc(C)cc2c1O was tested, and the Activity (Rattus norvegicus [1]) was -2.
CCOC(=O)c1cnc2c([N+](=O)[O-])cccc2c1O showed a Normal weight gain (Rattus norvegicus [2]) of 106%, an Activity (Rattus norvegicus [3]) of -2 and an Activity (Rattus norvegicus [1]) of 13.
With CCOC(=O)c1cnc2c(N)cccc2c1O the Normal weight gain (Rattus norvegicus [2]) was 86% and the Activity (Rattus norvegicus [1]) was 19.
Work on CCO/C(C)=N/c1cccc2c(O)cc(C(=O)OC)nc12 yielded an Activity (Rattus norvegicus [1]) of 24.
With COC(=O)c1cc(O)c2cccc([N+](=O)[O-])c2n1 the Normal weight gain (Rattus norvegicus [2]) was 104%, the Activity (Rattus norvegicus [3]) was 8 and the Activity (Rattus norvegicus [1]) was 66.
In the case of CCOC(=O)c1cnc2c(NC=O)cccc2c1O, the Normal weight gain (Rattus norvegicus [2]) is reported as -26%, the Activity (Rattus norvegicus [3]) is reported as 76 and the Activity (Rattus norvegicus [1]) is reported as 67.
CCOC(=O)c1cn2c(C)nc3cccc(c1=O)c32 gave a Normal weight gain (Rattus norvegicus [2]) of -49%, an Activity (Rattus norvegicus [3]) of 83 and an Activity (Rattus norvegicus [1]) of 95.
In the case of O=CNc1cccc2c(O)cc(C(=O)O)nc12, the Activity (Rattus norvegicus [3]) is reported as 16 and the Activity (Rattus norvegicus [1]) is reported as 91.
COC(=O)c1cc(=O)c2cccc3ncn1c32 gave a Normal weight gain (Rattus norvegicus [2]) of 68%, an Activity (Rattus norvegicus [3]) of 1 and an Activity (Rattus norvegicus [1]) of 16.
With CCOC(=O)c1cn2cnc3cc(C)cc(c1=O)c32 the Activity (Rattus norvegicus [3]) was 70 and the Activity (Rattus norvegicus [1]) was 3.
For CCOC(=O)c1cn2cnc3cccc(c1=O)c32, the Normal weight gain (Rattus norvegicus [2]) was -6%, the Activity (Rattus norvegicus [3]) was 70 and the Activity (Rattus norvegicus [1]) was 100.
With COC(=O)c1cc(O)c2cccc(N)c2n1 the Normal weight gain (Rattus norvegicus [2]) was 100%, the Activity (Rattus norvegicus [3]) was 3 and the Activity (Rattus norvegicus [1]) was 10.
With O=C([O-])c1cc(=O)c2c(OCC(O)COc3cccc4oc(C(=O)[O-])cc(=O)c34)cccc2o1.[Na+].[Na+] [CROMOLYN SODIUM] the Activity (Rattus norvegicus [3]) was 2 and the Activity (Rattus norvegicus [1]) was 100.
O=CNc1cccc2c(O)c(C(=O)O)cnc12 was tested, and the Activity (Rattus norvegicus [3]) was 0 and the Activity (Rattus norvegicus [1]) was 62.
